{"data": "Published values of several laboratories", "target": "Serine/threonine-protein kinase 17A (STK17A, Homo sapiens, UniProt Q9UEE5)", "read-out": "enzyme activity", "Residues used in one study (Q9UEE5 1-414)": "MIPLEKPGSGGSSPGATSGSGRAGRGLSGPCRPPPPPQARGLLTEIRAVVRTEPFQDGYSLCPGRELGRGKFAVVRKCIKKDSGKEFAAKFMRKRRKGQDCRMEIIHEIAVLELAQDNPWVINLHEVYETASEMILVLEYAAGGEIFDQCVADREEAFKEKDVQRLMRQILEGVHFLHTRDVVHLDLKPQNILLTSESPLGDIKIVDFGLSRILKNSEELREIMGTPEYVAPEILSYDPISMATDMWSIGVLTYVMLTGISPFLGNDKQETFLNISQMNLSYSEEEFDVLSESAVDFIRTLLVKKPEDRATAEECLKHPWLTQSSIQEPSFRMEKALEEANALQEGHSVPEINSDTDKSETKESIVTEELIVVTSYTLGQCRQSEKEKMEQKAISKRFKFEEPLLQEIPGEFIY", "note": "Protocols differ between the studies behind these lines."}
{"Structure (SMILES)": "Cc1ccc(C(=O)Nc2ccc(CN3CCN(C)CC3)c(C(F)(F)F)c2)cc1C#Cc1cnc2cccnn12", "conditions": "23.5 nM", "remaining activity [%]": 100}
{"Structure (SMILES)": "Cc1nn(CC(F)(F)F)cc1Nc1ncc(Br)c(NCc2ccc(S(N)(=O)=O)cc2)n1", "test": "inhibitor, radiometric", "conditions": "1 µM", "remaining activity [%]": 93}
{"Structure (SMILES)": "CC(C)(O)[C@H]1CC[C@H](Nc2ccc3ncc(-c4cccc(C(F)(F)F)c4)n3n2)CC1", "test": "inhibitor", "conditions": "1 µM", "remaining activity [%]": 106}
{"Structure (SMILES)": "Cc1cnc(NC2CCOCC2)nc1-n1cnc(C(=O)NC(CN)c2cc(F)cc(Cl)c2)c1 (centres unmarked)", "test": "inhibitor, radiometric", "conditions": "1 µM", "remaining activity [%]": 100}
{"Structure (SMILES)": "CCCOc1ccc(OC)c(F)c1C(=O)c1ccc(C(=O)N[C@@H]2CNC[C@H]2NC(=O)c2ccc3[nH]ncc3c2)cc1", "test": "inhibitor", "conditions": "10 µM", "remaining activity [%]": 7}
{"Structure (SMILES)": "O=C(Nc1cnn(-c2csc(C(=O)NC3COC3)c2)c1)Nc1c(F)cccc1Cl", "test": "inhibitor", "conditions": "5 µM", "remaining activity [%]": 89.4}
{"Structure (SMILES)": "Cc1nn(CC(F)(F)F)cc1Nc1ncc(Br)c(NCCc2cnc[nH]2)n1", "test": "inhibitor, radiometric", "conditions": "1 µM", "remaining activity [%]": 63}
{"Structure (SMILES)": "COc1cc(Cl)c(C(=O)N[C@@H](CN[C@H]2CC[C@@H](N)CC2)Cc2ccc(C#N)cc2)cc1-c1ccc(CN[C@H](C)c2ccc(C)cc2)o1", "test": "inhibitor", "conditions": "1 µM", "remaining activity [%]": 70}
{"Structure (SMILES)": "O=c1cc(-c2cccc3c2Sc2ccccc2S3)oc(N2CCOCC2)c1", "test": "inhibitor", "conditions": "0.5 µM", "remaining activity [%]": 98.2}
{"Structure (SMILES)": "CC(C)(C)c1nc2c(s1)c1nc(N)ncc1c1ccc(NS(=O)(=O)c3c(F)cccc3F)c(F)c12", "test": "inhibitor, radiometric", "conditions": "1 µM", "remaining activity [%]": 80}
{"Structure (SMILES)": "Cc1nn(CC(F)(F)F)cc1Nc1ncc(C2CC2)c(NCc2ccc(S(N)(=O)=O)cc2)n1", "test": "inhibitor, radiometric", "conditions": "1 µM", "remaining activity [%]": 105}
{"Structure (SMILES)": "O=C(Nc1cnn(-c2csc(C(=O)NC3COC3)c2)c1)Nc1ccccc1Cl", "test": "inhibitor", "conditions": "5 µM", "remaining activity [%]": 98.4}
{"Structure (SMILES)": "NS(=O)(=O)c1ccc(CNc2nc(Nc3cccc(CN4CCOCC4)c3)ncc2C2CC2)cc1", "test": "inhibitor, radiometric", "conditions": "1 µM", "remaining activity [%]": 108}
{"Structure (SMILES)": "CCN(CC)c1ccc(C2=NNC(=O)CC2C)cc1[N+](=O)[O-] (centres unmarked)", "test": "inhibitor", "conditions": "10 µM", "remaining activity [%]": 100}
